ChEMBL document CHEMBL5150051, “Identification and Characterization of a Novel Indoleamine 2,3-Dioxygenase 1 Protein Degrader for Glioblastoma” (J Med Chem, 2022)

These compounds were tested against von Hippel-Lindau disease tumor suppressor/Indoleamine 2,3-dioxygenase 1 (Homo sapiens) (UniProt P14902+P40337) (assay: Protac activity at IDO1/VHL in IFNgamma-stimulated human U87 cells assessed as IDO1 degradation at 10 uM measured after 24 hrs by Western blotting analysis relative to control).
Format: cell-based
Summary of the method: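 U87 GBM cells primed with human IFNγ 50 ng/mL for 24 h, then exposed to PROTAC at 10 μM for 24 h. Lysates run on western blot; IDO1 bands quantified by densitometry and expressed as percent of normalized IDO1 protein level.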

Sequence of von Hippel-Lindau disease tumor suppressor/Indoleamine 2,3-dioxygenase 1 (Homo sapiens) (P14902 whole entry, looked up): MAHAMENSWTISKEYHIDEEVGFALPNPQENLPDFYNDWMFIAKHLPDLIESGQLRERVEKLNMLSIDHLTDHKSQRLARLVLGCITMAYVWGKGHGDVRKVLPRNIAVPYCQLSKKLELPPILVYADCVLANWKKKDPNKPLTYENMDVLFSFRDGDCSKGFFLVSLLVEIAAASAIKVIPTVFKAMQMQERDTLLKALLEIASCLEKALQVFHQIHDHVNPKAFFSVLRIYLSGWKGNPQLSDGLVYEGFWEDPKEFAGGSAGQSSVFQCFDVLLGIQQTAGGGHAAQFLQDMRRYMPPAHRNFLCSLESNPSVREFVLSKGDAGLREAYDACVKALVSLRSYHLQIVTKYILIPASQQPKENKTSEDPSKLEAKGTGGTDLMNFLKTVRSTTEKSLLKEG
Sequence of von Hippel-Lindau disease tumor suppressor/Indoleamine 2,3-dioxygenase 1 (Homo sapiens) (P40337 whole entry, looked up): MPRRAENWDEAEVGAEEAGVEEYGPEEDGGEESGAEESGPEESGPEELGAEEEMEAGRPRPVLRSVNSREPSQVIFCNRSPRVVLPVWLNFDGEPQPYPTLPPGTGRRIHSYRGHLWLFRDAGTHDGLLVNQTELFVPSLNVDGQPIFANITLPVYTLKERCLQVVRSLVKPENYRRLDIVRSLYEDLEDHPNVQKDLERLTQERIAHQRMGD

In order of rising Activity:
1. Cc1ncsc1-c1ccc(CNC(=O)[C@@H]2C[C@@H](O)CN2C(=O)[C@@H](NC(=O)C2(F)CC2)C(C)(C)C)c(OCCOCCOCCOc2ccc(NC(=O)[C@H](C)[C@H]3CC[C@@H](c4ccnc5ccc(F)cc54)CC3)cc2)c1  0%
2. Cc1ncsc1-c1ccc(CNC(=O)[C@@H]2C[C@@H](O)CN2C(=O)[C@@H](NC(=O)C2(F)CC2)C(C)(C)C)c(OCCOCCOCCOCCOCCOc2cc(NC(=O)[C@H](C)[C@H]3CC[C@@H](c4ccnc5ccc(F)cc54)CC3)ccc2Cl)c1  0%
3. Cc1ncsc1-c1ccc(CNC(=O)[C@@H]2C[C@@H](O)CN2C(=O)[C@@H](NC(=O)C2(F)CC2)C(C)(C)C)c(OCCOCCOCCOCCOCCOc2ccc(NC(=O)[C@H](C)[C@H]3CC[C@@H](c4ccnc5ccc(F)cc54)CC3)cc2)c1  0%
4. Cc1ncsc1-c1ccc(CNC(=O)[C@@H]2C[C@@H](O)CN2C(=O)[C@@H](NC(=O)C2(F)CC2)C(C)(C)C)c(OCCOCCOCCOCCOc2ccc(NC(=O)[C@H](C)[C@H]3CC[C@@H](c4ccnc5ccc(F)cc54)CC3)cc2)c1  0%
5. Cc1ncsc1-c1ccc(CNC(=O)[C@@H]2C[C@@H](O)CN2C(=O)[C@@H](NCCOCCOCCOCCOCCOc2ccc(NC(=O)[C@H](C)[C@H]3CC[C@@H](c4ccnc5ccc(F)cc54)CC3)cc2)C(C)(C)C)cc1  0%
6. Cc1ncsc1-c1ccc(CNC(=O)[C@@H]2C[C@@H](O)CN2C(=O)[C@@H](NC(=O)C2(F)CC2)C(C)(C)C)c(OCCOCCOCCCN2CCC(Oc3ccc(NC(=O)[C@H](C)[C@H]4CC[C@@H](c5ccnc6ccc(F)cc65)CC4)cc3)CC2)c1  0%
7. Cc1ncsc1-c1ccc(CNC(=O)[C@@H]2C[C@@H](O)CN2C(=O)[C@@H](NC(=O)C2(F)CC2)C(C)(C)C)c(OCCCOc2cc(NC(=O)[C@H](C)[C@H]3CC[C@@H](c4ccnc5ccc(F)cc54)CC3)ccc2Cl)c1  0%
8. Cc1ncsc1-c1ccc(CNC(=O)[C@@H]2C[C@@H](O)CN2C(=O)[C@@H](NCCCCOc2ccc(NC(=O)[C@H](C)[C@H]3CC[C@@H](c4ccnc5ccc(F)cc54)CC3)cc2)C(C)(C)C)cc1  0%
9. Cc1ncsc1-c1ccc(CNC(=O)[C@@H]2C[C@@H](O)CN2C(=O)[C@@H](NCCOCCOCCOc2ccc(NC(=O)[C@H](C)[C@H]3CC[C@@H](c4ccnc5ccc(F)cc54)CC3)cc2)C(C)(C)C)cc1  0%
10. Cc1ncsc1-c1ccc(CNC(=O)[C@@H]2C[C@@H](O)CN2C(=O)[C@@H](NCCCCCCCOc2ccc(NC(=O)[C@H](C)[C@H]3CC[C@@H](c4ccnc5ccc(F)cc54)CC3)cc2)C(C)(C)C)cc1  0%
11. Cc1ncsc1-c1ccc(CNC(=O)[C@@H]2C[C@@H](O)CN2C(=O)[C@@H](NC(=O)C2(F)CC2)C(C)(C)C)c(OCCCCOc2ccc(NC(=O)[C@H](C)[C@H]3CC[C@@H](c4ccnc5ccc(F)cc54)CC3)cc2)c1  10%
12. Cc1ncsc1-c1ccc(CNC(=O)[C@@H]2C[C@@H](O)CN2C(=O)[C@@H](NC(=O)C2(F)CC2)C(C)(C)C)c(OCCOCCOc2cc(NC(=O)[C@H](C)[C@H]3CC[C@@H](c4ccnc5ccc(F)cc54)CC3)ccc2Cl)c1  23%
13. Cc1ncsc1-c1ccc(CNC(=O)[C@@H]2C[C@@H](O)CN2C(=O)[C@@H](NC(=O)C2(F)CC2)C(C)(C)C)c(OCCOCCOCCOCCOCCOCCOc2ccc(NC(=O)[C@H](C)[C@H]3CC[C@@H](c4ccnc5ccc(F)cc54)CC3)cc2)c1  27%
14. Cc1ncsc1-c1ccc(CNC(=O)[C@@H]2C[C@@H](O)CN2C(=O)[C@@H](NC(=O)C2(F)CC2)C(C)(C)C)c(OCCCCCCCOc2ccc(NC(=O)[C@H](C)[C@H]3CC[C@@H](c4ccnc5ccc(F)cc54)CC3)cc2)c1  41%
15. Cc1ncsc1-c1ccc(CNC(=O)[C@@H]2C[C@@H](O)CN2C(=O)[C@@H](NCCOCCOCCC(=O)N2CCC(Oc3ccc(NC(=O)[C@H](C)[C@H]4CC[C@@H](c5ccnc6ccc(F)cc65)CC4)cc3)CC2)C(C)(C)C)cc1  67%
16. Cc1ncsc1-c1ccc(CNC(=O)[C@@H]2C[C@@H](O)CN2C(=O)[C@@H](NCCOCCC(=O)N2CCC(Oc3ccc(NC(=O)[C@H](C)[C@H]4CC[C@@H](c5ccnc6ccc(F)cc65)CC4)cc3)CC2)C(C)(C)C)cc1  88%
